Screening results (PubChem)
MEKK3 PB1 HTS – modulators of MEKK3-MEK5 PB1 binding, primary screen, biochemical, wildtype MEKK3, multiplex bead flow cytometry, Alexa488-MEK5 | Mitogen-activated protein kinase kinase kinase 3 (Homo sapiens), Q99759 | bead-based flow cytometry, Alexa488-MEK5 binding to MEKK3; actives lie on both sides; 0 = blocked by unlabeled MEK5, 100 = vehicle | binding response (% of control), % at 10 µM | 290,000 tested, 1.4% active;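 active means binding response more than 3 SD above or below the average of its plate-row segment, actives on both sides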;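 further: Alexa488 bead fluorescence after subtracting the streptavidin-only scavenger bead signal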
Apaf-1 inh – inhibitors of human Apaf-1 apoptosome, primary screen, biochemical, DEVD-Rh110 fluorescence, uHTS; Apoptotic protease-activating factor 1 (Homo sapiens), O14727; reconstituted apoptosome caspase-3 activity; inhibition, % at 20 µM; 330,000 tested, 0.71% active; AID 489030, 2010; active means inhibition of at least 40% at 20 µM;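 further: plate controls were DMSO wells for no effect and DEVD-CHO caspase inhibitor wells for full effect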
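Material: reconstituted apoptosome with Apaf-1, cytochrome c, caspase-9, procaspase-3, dATP. Technique: Rh110 fluorescence intensity. Buffer or medium: pH 7.5 Hepes buffer with CHAPS, BSA, DTT. Times: 30 min plus 50 min, RT.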
MEKK2 mut-MEK5 – MEK5 binding signal on mutant MEKK2 PB1, primary screen, biochemical, multiplex bead flow cytometry, Alexa488-MEK5; 290,000 tested, 0.35% active; AID 1530, 2009; percent response, % at 10 µM; Alexa488-MEK5 binding to MEKK2 mutant; in the data active means percent response above about 24%, passing the limit was not always enough
MEKK2wt PB1 HTS – modulators of MEK5 binding to wildtype MEKK2, primary screen, biochemical, multiplex bead flow cytometry, Alexa488-MEK5; binding response (% of control), % at 10 µM; Mitogen-activated protein kinase kinase kinase 2 (Homo sapiens), Q9Y2U5; Alexa488-MEK5 binding to MEKK2 WT; actives lie on both sides; 290,000 tested, 1.1% active; in the data active means binding response below about 67% or above about 130%
UBC13 inh – UBC13 polyubiquitin chain formation inhibitors, primary screen, biochemical, TR-FRET, uHTS | 330,000 tested, 0.47% active | Ubiquitin-conjugating enzyme E2 N (Homo sapiens), P61088 | AID 485273, 2010 | inhibition, % at 20 µM; in the data active means inhibition above about 45%, passing the limit was not always enough
Target sequence (P61088 whole entry, looked up): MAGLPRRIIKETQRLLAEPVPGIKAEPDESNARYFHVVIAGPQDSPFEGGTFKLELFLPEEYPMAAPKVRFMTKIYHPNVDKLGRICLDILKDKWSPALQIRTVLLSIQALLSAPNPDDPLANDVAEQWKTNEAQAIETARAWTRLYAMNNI
PREPL inhibitor – PREPL enzyme inhibitors, primary screen, biochemical, fluorescence polarization | recombinant PREPL, fluorescence polarization activity-based probe | Prolyl endopeptidase-like (Homo sapiens), Q4J6C6 | 320,000 tested, 0.68% active | AID 2751, 2010 | inhibition, % at 5.96 µM; in the data active means inhibition above about 43%;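 further: 0% = enzyme with DMSO and 100% = wells lacking enzyme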
* marks the source's active call; other numbers are inactive results; . = no result shown; [ ] = dose if it differs, or a comment. Most compounds without a hit are left out; they make up all but 3.1% or so of the library.

SMILES	MEKK3 PB1 HTS	Apaf-1 inh	MEKK2 mut-MEK5	MEKK2wt PB1 HTS	UBC13 inh	PREPL inhibitor
CC1Cc2cc(/C(O)=C3/C(=O)C(=O)N(CCN4CCOCC4)C3c3ccc([N+](=O)[O-])cc3)ccc2O1 (centres undefined)	101.0	-8.4	-1.0	99.0	-5.4	2.4
Cc1ccc(-c2nnc(Nc3ccc4c(c3)OCO4)c3ccccc23)cc1S(=O)(=O)NC(C)C	94.0	11.4	-2.0	91.0	-3.4	50.0*
Cc1ccc2c(c1)c1c(n2CC(O)CNC(C)(C)C)CCCC1 (centres undefined)	116.0	.	15.0	158.0*	.	.
Nc1nc(SCC(=O)N2CCCCC2)[nH]c(=O)c1NC(=O)c1ccccc1F	103.0	1.1	10.0	110.0	-5.2	8.7
CN(CCCNC(=O)c1cc2c(Cl)nc3ccccc3c2s1)Cc1ccccc1	110.0	0.0	44.0	193.0*	34.2	-15.5
O=C1C(=O)c2ccccc2C(O)=C1CCCCl	95.0	82.6*	-6.0	93.0	-61.4	14.5
CN(C)CCOc1ccccc1Cc1ccccc1	78.0	-3.8	-2.0	-18.0*	17.8	-15.3
CC(=O)N1CCc2c(sc(NC(=O)C3CC3)c2-c2nc3ccccc3s2)C1	105.0	71.5*	0.0	104.0	-2.4	15.4
COc1ccc(C(=O)OCC(=O)Nc2ccc(OC)c(S(=O)(=O)N3CCCCC3)c2)cc1[N+](=O)[O-]	.	15.4	.	.	-6.9	.
CCn1c(C)c(C)c2cc(C(=O)NCCCN3CCN(C)CC3)ccc21	100.0	8.3	12.0	99.0	13.4	-1.6
CC(Sc1nnc2n1CCCCC2)C(=O)Nc1cccc(S(=O)(=O)N2CCOCC2)c1 (centres undefined)	.	-0.6	.	.	-3.1	.
COc1cccc(N2CCN(S(=O)(=O)c3ccc4ccccc4c3)CC2)c1	.	4.1	.	.	-8.5	.
CCn1cc(/C=C(\NC(=O)c2ccc(OC)cc2)C(=O)N2CCOCC2)c2ccccc21	97.0	10.3	-5.0	93.0	-14.0	13.2
COc1cc(NC(=O)c2ccccc2)c(OC)cc1Cl	114.0	-7.7	9.0	102.0	5.0	-2.3
C#CCOCCOCCOCCNc1nc(N2CCN(C(=O)CCCCCCCCCCNC(=O)[C@H](CCCCN)n3cc(C)nn3)CC2)nc(N2CCN(C(=O)CCCCCCCCCCNC(=O)[C@H](CCCCN)n3cc(CCCC(=O)O)nn3)CC2)n1	.	62.7*	.	.	113.6*	25.5
COc1ccc(CNC(=O)CN2C(=O)c3ccc([N+](=O)[O-])cc3C2=O)cc1	99.0	2.1	3.0	99.0	-5.4	-2.0
O/C(=C\c1nc2ccccc2nc1/C=C(\O)c1ccccc1)c1ccccc1	81.0	16.4	9.0	20.0*	-86.7	15.3
COc1ccc(Cl)cc1NC(=S)NCCc1ccc(S(N)(=O)=O)cc1	105.0	-2.5	7.0	104.0	6.7	-9.0
Cn1cccc1/C=C(/C#N)C(N)=S	113.0	-1.6	-1.0	101.0	10.2	-5.8
COCCN(C(=S)Nc1ccc(OC)cc1)C1CCN(C(C)=O)CC1	99.0	2.7	0.0	102.0	-11.0	-3.1
Cc1cccc(CNc2ncnc3ccc(-c4ccc5c(c4)OCCO5)cc23)c1	.	42.3*	.	.	9.1	19.7
CCOC(=O)Cc1csc(NC(=S)NC(=O)C(C)(C)C)n1	134.0*	-4.7	1.0	107.0	7.4	3.1
COc1cc2nc(=S)n3[nH]c(CCn4c(C)nc5ccccc54)nc3c2cc1OC	104.0	-4.1	6.0	106.0	26.3	15.0
COc1ccc(N2CCN(c3oc(-c4ccccc4OC)nc3C#N)CC2)cc1	.	-2.2	.	.	9.5	51.7*
Cc1[nH]n(-c2ccccc2)c(=O)c1C(c1ccc(O)c([N+](=O)[O-])c1)c1c(C)[nH]n(-c2ccccc2)c1=O	100.0	87.2*	1.0	98.0	-188.3	-3.0
SMILES	MEKK3 PB1 HTS	Apaf-1 inh	MEKK2 mut-MEK5	MEKK2wt PB1 HTS	UBC13 inh	PREPL inhibitor
O=C(Nc1cccc(-n2cccn2)c1)C1CCCN(Cc2cc3ccccc3[nH]2)C1 (centres undefined)	104.0	12.7	24.0*	139.0*	6.4	.
Oc1ccccc1NCC(O)Cn1ccc2ccccc21 (centres undefined)	95.0	4.1	-3.0	90.0	-7.2	45.4*
S=C(c1cn(Cc2ccc(Br)cc2)c2ccccc12)N1CCOCC1	95.0	14.2	-4.0	98.0	1.4	49.7*
Cc1cc(Br)cc2cn[nH]c12	79.0	0.9	-28.0	40.0*	4.4	5.3
CCn1c(C)c(C)c2cc(C(=O)NCCCN3CCCCCC3)ccc21	100.0	22.9	17.0	136.0*	11.5	25.8
CCCCC(=O)NC(=S)Nc1nnn(CCC)n1	43.0*[inhibitor]	-5.8	-18.0	53.0	4.1	-4.3
CCNc1nnc(SCC(=O)NC2CCCCCC2)s1	.	0.4	.	.	-0.1	.
Cc1nc(N)sc1C(=O)N/N=C/c1ccccc1[N+](=O)[O-]	87.0	2.2	-2.0	94.0	94.8*	1.8
COc1ccc(CC(=O)OCC(=O)Nc2cccc(Cl)c2)cc1	102.0	-1.2	-4.0	94.0	-8.2	-3.0
NC(=O)c1cc(S(=O)(=O)N2CCOCC2)cs1	102.0	-12.6	0.0	103.0	-0.2	-3.2
CC(C)(C)c1[nH]nc2c1C(c1ccc(OC(=O)c3ccco3)cc1)C(C#N)=C(N)O2 (centres undefined)	104.0	6.8	1.0	99.0	14.5	70.8*
CC1CC(C)CN(CCCNC(=O)c2ccc3c(c2)N(Cc2ccccc2)C(=O)c2ccccc2S3=O)C1 (centres undefined)	105.0	28.2	10.0	145.0*	3.8	10.1
Cc1nc(NC2=NCN(C3CCCCC3C)CN2)nc2ccccc12 (centres undefined)	102.0	.	11.0	139.0*	.	.
